Paper PMC5267326 (Chemical Science, 2015)

Experiments:
[1] = cited from earlier work
[2] = test system: FGF2 binding to cell surface heparan sulfate (wild-type CHO cells); assay: Inhibition of FGF2 binding to cell surface HS on wild-type CHO cells; conditions: for IC50: read-out: IC50 against FGF2 binding, biotinylated FGF2 2.5 nM, on ice, mean ± SD of n = 3–4; for inhibition of FGF2 binding (in words): up to 100 μM
Procedure, shortened: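 Wild-type CHO cells grown to confluence in F12/10% FBS, lifted enzyme-free and washed in PBS. Pre-incubated with test compound in PBS/0.1% BSA for 10 min on ice. Biotinylated FGF2 (2.5 nM) added for 30 min on ice. After washing, detected with streptavidin-PE-Cy5 or streptavidin-Cy5 by flow cytometry as geometric mean fluorescence. Expressed as % of binding without compound and plotted against concentration.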

[3] = test system: soluble RAGE (sRAGE) binding to cell surface HS; assay: Inhibition of sRAGE binding to cell surface HS on CHO cells; conditions: for sRAGE binding inhibition at 10 μM (in words): 10 μM compound, cell surface HS
Procedure, shortened: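 CHO cells lifted enzyme-free and washed in PBS. Test compound at 10 μM pre-incubated in PBS/0.1% BSA for 10 min on ice. Biotinylated sRAGE (2 μg mL−1) added for 1 h on ice. After washing, bound protein detected with streptavidin-PE-Cy5 or streptavidin-Cy5 by flow cytometry as geometric mean fluorescence. Reported relative to no-compound binding, means ± SD.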

[4] = In vivo neutralization of fondaparinux in mice; conditions: fondaparinux 0.5 mg kg^–1 s.c., 16 mg kg^–1 i.v.
Procedure, shortened: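 Wild-type mice (8 weeks, ~20–30 g), n = 3 per group. Baseline tail bleed 30 min before dosing. Fondaparinux 0.5 mg kg−1 in PBS given s.c. After 10 min, tail-vein i.v. dosing of test compound (16 mg kg−1, DMSO–water), DMSO–H2O vehicle or protamine (16 mg kg−1, PBS). Blood drawn 5 min later into 3.2% citrate. Plasma anti-FXa colorimetric assay (405 nm) read against a calibration curve. Means ± SD.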

Molecule	IC50 [2]	sRAGE binding inhibition at 10 μM (in words) [3]	further results
Nc1ccnc2ccccc12 [4-aminoquinoline]			pKa of the protonated form [1]: ~8.5
CC(=O)Nc1ccc2nc(C)cc(N)c2c1 [Acetyl-hemisurfen (3), 6-acetamido-4-aminoquinaldine]	> 100 µM	no inhibitory activity	inhibition of FGF2 binding (in words) [2]: did not inhibit; IC50 ([3]; read-out: IC50 inhibition of sRAGE binding to HS, CHO cells, biotinylated sRAGE 2 μg mL^–1): > 100 µM
protamine			neutralizing fondaparinux in vivo (in words) [4]: ineffective
Cc1cc(N)c2cc(NC(=S)Nc3ccc4nc(C)cc(N)c4c3)ccc2n1 [Thio surfen (4), N,N′-bis-(4-amino-2-methyl-6-quinolyl)-thiourea]	8 ± 0.2 µM		
Cc1cc(N)c2cc(NC(N)=O)ccc2n1 [Hemisurfen (2), 4-Amino-2-methyl-6-quinolyl-urea]	> 100 µM	no inhibitory activity	inhibition of FGF2 binding (in words) [2]: did not inhibit
Cc1ccc2cc(NC(=O)Nc3ccc4nc(C)ccc4c3)ccc2n1 [Deaminated surfen (6), 1,3-Bis(2-methylquinolin-6-yl)urea]	> 100 µM	no inhibitory activity	
COc1cc(C)nc2ccc(NC(=O)Nc3ccc4nc(C)cc(OC)c4c3)cc12 [Methoxy surfen (5), 1,3-bis(4-methoxy-2-methyl-quinolin-6-yl)urea]	> 100 µM		
